Bioassay records (PubChem)
Compounds with a hit are over-represented: about 2.7% of the library has one in this group of screens.
TCR CD3 inh: inhibitors of human TCR-CD3 interaction. 360,000 compounds, 0.37% hits. inhibition, % at 9.4 µM. TAMRA-labeled TCR probe fluorescence, biochemical; in the data active means inhibition above about 19%;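 further: recombinant mutant TCR 2C K166C tagged with TAMRA read by polarization; 0% = receptor in buffer alone and 100% = receptor with positive control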
SIAE inh: inhibitors of human sialic acid acetylesterase SIAE. Q9HAT2. SIAE FP-Rh probe binding, fluorescence polarization. inhibition, % at 9.66 µM. 370,000 compounds, 0.69% hits;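 active means inhibition above a cutoff: mean of compounds within the control limits plus 3 SD of those, cut at about 17% in these data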;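 further: 0% = plate median of compound wells and 100% = probe without SIAE protein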
Target sequence (Q9HAT2 whole entry, looked up): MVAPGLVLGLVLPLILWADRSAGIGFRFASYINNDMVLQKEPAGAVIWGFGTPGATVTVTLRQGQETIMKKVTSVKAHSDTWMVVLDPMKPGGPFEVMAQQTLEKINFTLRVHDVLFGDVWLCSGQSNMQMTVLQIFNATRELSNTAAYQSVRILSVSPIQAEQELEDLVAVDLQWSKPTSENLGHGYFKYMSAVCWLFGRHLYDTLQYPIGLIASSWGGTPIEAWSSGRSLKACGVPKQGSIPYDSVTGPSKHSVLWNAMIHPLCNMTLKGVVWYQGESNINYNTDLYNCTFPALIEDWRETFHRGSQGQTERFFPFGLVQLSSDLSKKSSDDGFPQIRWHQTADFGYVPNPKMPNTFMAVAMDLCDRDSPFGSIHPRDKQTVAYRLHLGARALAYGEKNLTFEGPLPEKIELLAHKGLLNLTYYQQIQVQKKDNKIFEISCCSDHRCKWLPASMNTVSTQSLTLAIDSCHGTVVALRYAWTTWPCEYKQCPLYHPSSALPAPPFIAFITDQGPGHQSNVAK
PRMT1 FP inh: blocks human protein arginine methyltransferase 1 | inhibition, % at 2.79 µM | Q99873 | recombinant PRMT1, activity-based probe fluorescence polarization | 370,000 compounds, 1.3% hits;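 active means inhibition above about 21% made by adding two undisclosed values, limit read from the data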
HTRA1 inh: inhibitors of human serine peptidase HTRA1 | Q92743 | recombinant HTRA1, FP-rhodamine activity-based probe, fluorescence polarization | inhibition, % at 5.96 µM | 340,000 compounds, 0.5% hits | AID 504803; in the data active means inhibition above about 36%;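 further: 0% = enzyme with DMSO and 100% = wells lacking enzyme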
mABHD4 FP: inhibits mouse alpha/beta hydrolase domain 4; inhibition, % at 8.92 µM; purified mABHD4, FP-Rh probe fluorescence polarization; 370,000 compounds, 0.54% hits;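 active means inhibition exceeding the mean over every tested compound plus 3 SD, cut at about 30% in these data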;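 further: 0% = plate median of compound wells and 100% = S159A mutant with DMSO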
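Test system: mABHD4 protein; Read-out basis: % inhibition; Incubation: 45 min + 60 min at 25 °C; Repeats: single replicate; Technique: fluorescence polarization with parallel and perpendicular emission, 525/598 nm; Compound: 8.92 µM, single dose; Benchmarks: full inhibition S159A mutant plus DMSO, zero as sample-well median.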
SIAE inh conf: human SIAE inhibition, confirmation; shares compounds with SIAE inh; SIAE FP-Rh activity-based probe, fluorescence polarization; inhibition, % at 9.66 µM; 2,300 compounds, 13% hits;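 active means mean inhibition of the replicates above the hit cutoff set in the primary screen, cut at about 17% in these data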;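 further: 0% = SIAE with DMSO and probe and 100% = probe without SIAE; inhibitors lower polarization as more probe stays unbound to SIAE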
Numbers without * were called inactive; x = not tested or not shown.

SMILES	TCR CD3 inh	SIAE inh	PRMT1 FP inh	HTRA1 inh	mABHD4 FP	SIAE inh conf
O=C(CSc1nnc(-c2ccco2)o1)NC1CCCCCC1	5.3	18.3*	-0.1	-2.7	4.7	-1.5
COc1ccc(CC(=O)NC(C)C2COc3ccccc3O2)cc1OC (stereo not given)	7.1	-6.3	0.4	8.2	5.2	x
Cc1ccc(S(=O)(=O)NC(CC(C)C)C(=O)NCCCn2nc(C)cc2C)cc1 (stereo not given)	-7.0	7.5	0.9	-2.2	3.1	x
Cn1c(N)c(N=O)c(=O)n(C)c1=O	6.3	17.1*	-8.6	0.9	-0.5	1.5
O=C(Nc1nncs1)c1c(F)c(F)c(F)c(F)c1F	-0.3	20.2*	2.6	-5.8	5.9	1.1
COc1cc(/C=C/C(=O)OCC(=O)N2CCC(C)CC2)ccc1O	-1.4	7.7	-3.1	-5.5	-3.5	x
CC(=O)c1ccc2c(c1)C1C=CCC1C(C(=O)O)N2 (stereo not given)	49.2*	34.1*	70.6*	x	70.0*	8.5
COc1c(OC(C)=O)ccc(/C=C/c2ccc3cccc(OCc4ccccc4)c3n2)c1[N+](=O)[O-]	-3.8	27.5*	1.8	-7.0	-10.7	-16.4
O=S(=O)(c1ccc(Br)cc1Cl)N1CCN(CCO)CC1	1.9	5.0	-2.4	1.1	0.9	x
Cc1ccc(C2=C(CC(=O)O)C(=O)CC2)cc1	4.8	1.3	0.2	3.7	3.8	x
CC(=O)OCCC(CC(C)C)NC(=O)[C@H](CC(C)C)NC(=O)OCc1ccccc1 (stereo not given in full)	x	4.1	-2.8	x	-4.8	x
CCOC(=O)c1[nH]c(C)c(C(=O)N2CCOCC2)c1C	-1.0	21.7*	3.4	1.3	-1.5	1.8
C[C@@H]1CN([C@H](C)CO)S(=O)(=O)c2ccc(Br)cc2O[C@@H]1CN(C)C(=O)NC1CCCC1	4.3	10.7	1.8	1.1	3.0	x
COC(=O)c1cc2c(c3c4cc(OC)ccc4n(C(=O)c4ccccc4)c13)C(=O)N(Cc1ccco1)C2	12.0	-9.2	9.2	x	-5.8	x
COC(=O)c1cccc(NC(=O)Nc2ccc(Cl)cc2)c1	5.9	19.5*	-8.7	x	-18.4	-1.0
N#CC(=C1C=CC(=NO)C(Cl)=C1)c1ccc(Cl)cc1	2.4	-7.5	4.4	-4.4	4.7	x
Cc1ccc(C(=O)N2CC=C(c3ccccc3)CC2)s1	6.7	19.4*	1.5	-13.3	1.5	0.2
O=C(Nc1ccc(-c2csc(Nc3ccccc3)n2)cc1)c1cc([N+](=O)[O-])cc(C(F)(F)F)c1	0.2	39.8*	-2.7	1.6	9.0	19.6*
O=C(NC(=S)Nc1ccc(S(=O)(=O)Nc2nccs2)cc1)C1CC1	-5.4	2.1	-0.4	7.1	-2.7	x
O=C(Nc1cccc2cccnc12)C1CCCC1	0.6	6.9	2.1	-0.7	5.0	x
Cc1ccc(/C=N\NC(=O)/C(=C\Nc2nccc(C)n2)NC(=O)c2ccccc2)cc1	3.4	17.7*	-1.3	-7.0	10.0	7.1
CC1(NC(=O)Nc2cccc3ccccc23)CCS(=O)(=O)C1 (stereo not given)	3.1	22.2*	3.9	3.8	-9.8	1.5
CC(C)c1ccc(C2NC(=O)CCC2[N+](=O)[O-])cc1 (stereo not given)	-2.6	3.5	-0.9	-2.8	-2.6	x
Cc1ccc(C)c(OCCC(=O)OCC(=O)N(C)c2c(N)n(Cc3ccccc3)c(=O)[nH]c2=O)c1	7.6	17.6*	-3.9	-8.8	-6.3	3.5
COc1cc(C(C(=O)NC(C)(C)C)N(C(=O)CNC(=O)c2cccs2)c2ccccc2)cc(OC)c1OC (stereo not given)	3.4	1.0	-1.7	6.4	0.7	x
SMILES	TCR CD3 inh	SIAE inh	PRMT1 FP inh	HTRA1 inh	mABHD4 FP	SIAE inh conf
Cc1nn(CCC(=O)NNC(=O)NCc2ccccc2)c(C)c1[N+](=O)[O-]	x	-1.2	1.4	x	-0.4	x
CC(C)[C@H](NC(=O)c1cc2cc(Cl)ccc2n1C)C(=O)N[C@@H](C(=O)O)c1ccccc1	5.5	2.5	-1.4	-0.1	-1.2	x
O=C(NCCS(=O)(=O)NCc1ccccn1)c1ccccc1	1.9	-3.5	0.1	-2.0	3.0	x
C=CCNC(=O)C1CCN(c2cncnc2)CC1	x	0.3	2.2	x	1.3	x
c1ccc(CNCc2ccco2)cc1	2.1	-6.3	-0.5	2.4	-1.4	x
Cc1ccccc1N1CCN(S(=O)(=O)N(C)C)CC1	0.8	20.8*	-0.8	0.9	2.0	2.6
CN(Cc1ccc(Cl)c(Cl)c1)C(=O)C1=CC=CN2CCS(=O)(=O)N=C12	-5.7	4.7	-2.5	-1.4	-7.9	x
COc1cc(OC)c(C2SCCCS2)cc1OC	-7.0	18.3*	-1.8	-1.1	-2.9	1.0
O=c1c(O)c(-c2ccccc2)oc2cc(O)cc(O)c12	-2.5	13.6	4.5	17.0	3.6	x
O=C(NC(=S)Nc1cc(C(F)(F)F)ccc1Cl)c1ccccc1	-10.1	0.7	-3.9	-7.6	-6.0	x
COc1ccc(S(=O)(=O)N(C)C[C@H]2Oc3c(NS(=O)(=O)c4cn(C)cn4)cccc3C(=O)N([C@H](C)CO)C[C@@H]2C)cc1	-6.8	9.7	-0.1	1.5	4.2	x
COc1cccc(C2=Nc3cccc4cccc(c34)N2)c1	-0.1	22.0*	7.1	14.3	-5.9	-1.2
COc1ccc(C(=O)O)nc1C	-1.8	21.2*	-2.2	-2.3	4.9	6.1
CCN(CC)c1ccc(/C=N/NC(=O)c2cccc(S(=O)(=O)N3CCOCC3)c2)c(O)c1	-2.3	20.4*	0.9	21.1	15.2	10.8
Nc1ccn([C@@H]2O[C@H](C(=O)NCc3ccc4c(c3)OCO4)[C@@H](O)[C@H]2O)c(=O)n1	1.8	51.7*	-3.8	x	-2.9	49.5*
S=c1[nH]ncn1/N=C/c1ccccn1	3.2	17.1*	-1.4	5.8	-6.7	-1.6
COCCN(C(=O)COC(=O)/C=C/c1cccs1)c1c(N)n(Cc2ccccc2)c(=O)[nH]c1=O	-0.3	21.3*	-1.5	-1.3	-0.2	-1.2
CCOC(=O)/C(=N\Nc1ccc(Cl)cc1)c1csc(Nc2ccccc2)n1	2.1	19.9*	1.1	27.8	2.4	-2.8
O=C(NC(=S)N1CCOCC1)c1cn(-c2ccccc2)nc1-c1ccc(F)cc1	-6.1	28.1*	-3.9	4.6	3.2	0.0
CCOC(=O)/C(C)=N/Nc1nc(-c2ccc(NC(C)=O)cc2)cs1	1.3	20.3*	1.0	x	10.8	-7.6
COc1cc(NC(=S)NCCc2c[nH]c3ccccc23)c(OC)cc1Cl	-9.8	20.4*	0.7	-13.5	0.7	6.6
COc1cc(/C=C/C(=O)c2ccc(NS(=O)(=O)c3ccc(C)cc3)cc2)cc(OC)c1O	-11.4	77.9*	7.0	5.6	-8.4	-33.4
CC(=O)c1ccc(OCC(=O)OCC(=O)c2ccc(S(=O)(=O)N3CCCCC3)cc2)cc1	-4.6	3.4	-2.5	-3.1	1.0	x
S=c1[nH]ncn1/N=C/c1cccs1	-3.9	-2.5	5.3	-4.1	-0.2	x
CCCOc1ccc(N2C(=O)CC(N(CCC)C(=O)CCC(=O)O)C2=O)cc1 (stereo not given)	-3.9	-2.5	-0.5	-1.4	1.1	x
O=C(CCl)Nc1c(C(=O)Nc2ccc3c(c2)OCCO3)oc2ccccc12	-10.7	19.7*	1.7	-10.1	-10.5	-7.3
